Here are results for one substance from article PMC10404122 (Drug Design, Development and Therapy, 2023).

Series [1] is described as follows: Population pharmacokinetic model. The class given is in vivo, human. As to conditions: ICU patients, iv, 304 samples from 108 patients, two-compartment model. The essentials: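 NONMEM fit with FOCE with interaction. One- vs two-compartment chosen by goodness-of-fit plots. Covariates tested: sex, age, weight, ALB, Scr, Cockcroft-Gault Ccr, CKD-EPI eGFR, CRRT, APACHE II. Forward inclusion at P < 0.05 (ΔOFV −3.84), backward elimination at P < 0.001 (ΔOFV −10.828). Robustness checked with 1000 bootstrap resamples (median, 2.5–97.5 percentiles). VPC, NPDE and external-set MPE/RMSE also run.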

Series [2] can be described thus: Stability of plasma samples. The class given is in vitro ADME. The settings on record: human plasma (EDTA), −20 °C, HPLC-MS/MS of A2-2.
For series [3] the following is noted: cited from earlier work.
The conditions of series [4]: cited from earlier work. This is another data set of the same source.
The conditions of series [5]: plasma concentration; cited from earlier work.

teicoplanin: in series [1], the “Q, inter-compartmental clearance, final model estimate” value is given as 3.08 L/h; the “Vc, volume of the central compartment, final model estimate” value is 14.4 L; the “Vp, volume of the peripheral compartment, final model estimate” value is 51.6 L. In series [2], the “time for which plasma samples were found to be stable” value is recorded as “at least 41 days”. Besides, in series [3] (400 mg q12h×3, 400 mg qd, within the initial three days), the “patients in whom the standard dosing regimen was insufficient to achieve 10 mg/L” value was “more than 50%”. In series [3], the elimination half-life was 169 h. In addition, in series [4], the “plasma protein binding rate” value is given as “over 90%”. In addition, the “concentration inducing adverse effects: thrombocytopenia” value in series [5] is at least 40000 ng/mL.
